Experimental data pooled from the literature.
Each line is one published result; the experiments were not run side by side.
Target: Serine/threonine-protein kinase LATS1 (LATS1, Homo sapiens, UniProt O95835)
One construct used (O95835 1-1130): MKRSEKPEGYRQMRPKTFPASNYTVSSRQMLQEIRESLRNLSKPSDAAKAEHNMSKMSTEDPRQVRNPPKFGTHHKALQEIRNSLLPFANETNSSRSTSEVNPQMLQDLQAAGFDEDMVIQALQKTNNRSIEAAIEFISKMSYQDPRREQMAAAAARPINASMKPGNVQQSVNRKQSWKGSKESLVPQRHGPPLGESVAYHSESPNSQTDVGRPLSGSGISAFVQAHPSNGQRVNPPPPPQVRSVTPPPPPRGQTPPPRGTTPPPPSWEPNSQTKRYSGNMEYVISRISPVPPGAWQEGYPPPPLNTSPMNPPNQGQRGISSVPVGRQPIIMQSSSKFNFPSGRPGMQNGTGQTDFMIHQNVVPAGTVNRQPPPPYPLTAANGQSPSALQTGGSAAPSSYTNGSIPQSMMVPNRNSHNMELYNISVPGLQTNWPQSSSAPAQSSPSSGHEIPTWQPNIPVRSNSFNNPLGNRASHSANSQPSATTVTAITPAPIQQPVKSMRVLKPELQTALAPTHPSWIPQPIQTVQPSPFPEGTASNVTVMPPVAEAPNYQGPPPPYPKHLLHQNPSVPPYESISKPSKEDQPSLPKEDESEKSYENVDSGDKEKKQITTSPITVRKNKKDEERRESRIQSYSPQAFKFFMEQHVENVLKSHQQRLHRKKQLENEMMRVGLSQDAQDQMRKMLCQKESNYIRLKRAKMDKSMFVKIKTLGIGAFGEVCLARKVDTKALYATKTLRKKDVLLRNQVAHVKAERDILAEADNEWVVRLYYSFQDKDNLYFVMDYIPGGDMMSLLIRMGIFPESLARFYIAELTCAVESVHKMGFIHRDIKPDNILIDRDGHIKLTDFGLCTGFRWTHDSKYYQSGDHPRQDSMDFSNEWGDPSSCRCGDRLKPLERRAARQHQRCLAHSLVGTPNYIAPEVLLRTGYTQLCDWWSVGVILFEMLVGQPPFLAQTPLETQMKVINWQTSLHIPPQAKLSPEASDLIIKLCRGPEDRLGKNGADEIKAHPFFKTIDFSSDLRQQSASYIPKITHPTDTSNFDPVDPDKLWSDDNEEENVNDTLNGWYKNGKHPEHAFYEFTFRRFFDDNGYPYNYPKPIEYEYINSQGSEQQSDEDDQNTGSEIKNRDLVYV

effect on	mode	method	tested at	endpoint	result	SMILES
enzyme activity	inhibitor	–	10 µM	remaining activity	97.2%	Cc1sc(C(=O)NC2COC2)cc1-n1cc(NC(=O)Nc2c(F)cccc2Cl)cn1
cell-free assay	–	competition with immobilised ligand	1 µM	remaining binding	72%	CC(=O)N1CCC(c2ccc(C(=O)NC(=N)N)cc2C(F)(F)F)CC1
enzyme activity	inhibitor	–	5 µM	remaining activity	106%	O=C(Nc1cnn(-c2csc(C(=O)NC3COC3)c2)c1)Nc1ccccc1Cl
enzyme activity	inhibitor	radiometric	50 nM	inhibition	51.5%	Cn1cnc(Br)c1C1=CN(c2ncnc3[nH]cnc23)CCS1
cell-free assay	inhibitor	–	20 µM	remaining signal	33%	Nc1ncnc2occ(-c3ccc(NC(=O)Nc4cc(C(F)(F)F)ccc4F)cc3)c12
enzyme activity	inhibitor	–	23.5 nM	remaining activity	93%	Cc1ccc(C(=O)Nc2ccc(CN3CCN(C)CC3)c(C(F)(F)F)c2)cc1C#Cc1cnc2cccnn12
cell-free assay	–	competition with immobilised ligand	1 µM	remaining binding	81%	CN1CCN(c2cnc3c(C4CCN(C(=O)c5ccc(OC(F)(F)F)cc5N)CC4)ncnc3c2)CC1
target engagement in cells	inhibitor	chemoproteomics	20 mM	inhibition	-30.5%	COc1cccc2c(NCc3ccccc3)nc(-n3c(N)nc4ccccc43)nc12
binding	–	–	1 µM	remaining binding	100%	CC1CCCN1c1nccc(-c2cnn3ncccc23)n1 (stereo not shown)
enzyme activity	inhibitor	–	1 µM	inhibition	7%	COc1cc(-c2cc(-c3ccc(N4CCNCC4)cc3)cnc2C)cc(OC)c1OC
target engagement in cells	inhibitor	chemoproteomics	20 mM	inhibition	7.3%	CCCCNc1ncc2c(-c3ccc(F)cc3)nn(C[C@H]3CC[C@H](N)CC3)c2n1
cell-free assay	–	competition with immobilised ligand	1 µM	remaining binding	96%	O=C(NC[C@@H]1[C@H]2CN(C(=O)OCc3cc(C(F)(F)F)cc(C(F)(F)F)c3)C[C@@H]12)c1ccc2[nH]nnc2c1
enzyme activity	inhibitor	–	1 µM	remaining activity	96.1%	CC(C)(O)[C@H]1CC[C@H](Nc2ccc3ncc(-c4cccc(C(F)(F)F)c4)n3n2)CC1
